Reference: ChEMBL document CHEMBL4619820, “Development of Novel AKR1C3 Inhibitors as New Potential Treatment for Castration-Resistant Prostate Cancer” (J Med Chem, 2020)
Activity calls are given as the source filed them.

What was measured:
Type in all cases: functional, cell-based
CWR22R [1] = test: Induction of ROS generation in human 22Rv1 cells at 50 uM by DCFH-DA dye based flow cytometric analysis
Method in brief: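 22Rv1 cells exposed 3 h to 10 μM inhibitor and/or abiraterone, or 50 μM enzalutamide; intracellular ROS by flow cytometry as DCF-positive cells, percent of vehicle control.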

CWR22R [2] = test: Inhibition of PSA mRNA expression in human 22Rv1 cells at 10 uM pre-incubated for 2 hrs before pregnenolone stimulation for 24 hrs by RT-qPCR analysis
Method in brief: (§1)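 22Rv1 cells pretreated 2 h with test agents, then stimulated 24 h with 20 nM pregnenolone; AR, TMPRSS2 and PSA mRNA measured by RT-qPCR, given as ratio to pregnenolone-free control.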

CWR22R [3] = test: Induction of apoptosis in human 22Rv1 cells assessed as effect on cleaved caspase-3 protein expression level at 50 uM pre-incubated for 2 hrs before addition of pregnenolone for 24 hrs by Western blot analysis
Method in brief: (§2)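 Apoptotic markers in 22Rv1: 2 h pretreatment with or without 10 μM inhibitor and/or 50 μM enzalutamide, then 24 h 20 nM pregnenolone; Bax/Bcl-2 ratio as percent of control; cleaved caspase-3 also by immunofluorescence with DAPI.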

CWR22R [4] = test: Inhibition of AR mRNA expression in human 22Rv1 cells at 10 uM pre-incubated for 2 hrs before pregnenolone stimulation for 24 hrs by RT-qPCR analysis; method in brief: as §1
CWR22R [5] = test: Induction of apoptosis in human 22Rv1 cells assessed as increase in cleaved caspase-3 level at 50 uM pre-incubated for 2 hrs before addition of pregnenolone for 24 hrs by Western blot analysis; method in brief: as §2
CWR22R [6] = test: Inhibition of pregnenolone-induced cell proliferation of human 22Rv1 cells at 10 uM pre-incubated for 2 hrs before pregnenolone stimulation for 72 hrs by alamar blue assay
Method in brief: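 22Rv1 cells (AKR1C3- and AR-expressing) pretreated 2 h with agents, then cultured 72 h with 20 nM pregnenolone; viable cell number given as percent of pregnenolone-free control.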

CWR22R [7] = test: Induction of cell death in human 22Rv1 cells 50 uM pre-incubated for 2 hrs before addition of pregnenolone for 24 hrs
CWR22R [8] = test: Induction of apoptosis in human 22Rv1 cells assessed as effect on Bax protein expression level at 50 uM pre-incubated for 2 hrs before addition of pregnenolone for 24 hrs by Western blot analysis; method in brief: as §2
CWR22R [9] = test: Inhibition of TMPRSS2 mRNA expression in human 22Rv1 cells at 10 uM pre-incubated for 2 hrs before pregnenolone stimulation for 24 hrs by RT-qPCR analysis; method in brief: as §1
CWR22R [10] = test: Induction of apoptosis in human 22Rv1 cells assessed as effect on cleaved PARP protein expression level at 50 uM pre-incubated for 2 hrs before addition of pregnenolone for 24 hrs by Western blot analysis; method in brief: as §2

CNC(=O)c1ccc(N2C(=S)N(c3ccc(C#N)c(C(F)(F)F)c3)C(=O)C2(C)C)cc1F
active: Activity (CWR22R [1]) | inhibition (CWR22R [2]) | Activity (CWR22R [3]) | inhibition (CWR22R [4]) | Activity (CWR22R [5]) | inhibition (CWR22R [6]) | Activity (CWR22R [7]) | Activity (CWR22R [8]) | inhibition (CWR22R [9]) | Activity (CWR22R [10])
